The values that follow come from paper PMC3041911 (Journal of Molecular Neuroscience, 2010).

Broadly, the IC50 is the concentration at which inhibition is half-maximal.

The test system of data set [1] is Aβ38, Aβ40 and Aβ42 formation in primary chicken telencephalic neurons. The experiment in a line: Aβ secretion assay. It counts as cell-based. As to conditions: for Aβ38 E max / Aβ40 E max / Aβ42 E max / IC50: 24 h treatment. The essentials:
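Telencephalic neurons from E8 Lohman Brown chicken embryos, mechanically dissociated through a nylon sieve. Neurons were plated at 1.8×10^6 per poly-D-lysine-coated 24-well in DMEM (4.5 g glucose/l, 5% Nu Serum, 0.01% gentamicin, 2 mM L-glutamine). After 48 h the medium was exchanged and neurons were treated for 24 h at 37°C, 5% CO2 with DMSO-dissolved compound at a range of concentrations, vehicle constant.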

The test system of data set [2] is H4 cells overexpressing human APPK595N/M596L. The experiment in a line: MTT viability assay, H4 cells. Type of data set: cell-based. As to conditions: data not shown.
The next data set concerns Aβ42 levels. As to conditions: 100 μM; ref Okochi et al. [2006]; cited from earlier work.
The subject of data set [3] is Aβ38, Aβ40 and Aβ42 formation in H4 cells overexpressing human APPK595N/M596L. Kind of data set: Aβ secretion assay. It counts as cell-based. As to conditions: for Emax: Homo sapiens; for Aβ38 E max / Aβ40 E max / Aβ42 E max / IC50: H4 cells hAPPK595N/M596L, 24 h treatment; for Effect on Aβ species at low nanomolar (sub-inhibitory) concentrations: low nanomolar concentrations (DAPT: 10 nM). The essentials: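 H4 human neuroglioma line stably transfected with human APP695 K595N/M596L (Swedish) under a CMV/chicken β-actin promoter. Cells were plated at 1×10^4 per 96-well in OptiMEM with 10% FBS, 1% penicillin/streptomycin, 200 μg/ml hygromycin-B and 2.5 μg/ml blasticidin-S. After 48 h the medium was exchanged and cells were dosed for 24 h at 37°C, 5% CO2 with DMSO-dissolved compound at a range of concentrations, vehicle constant.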

Data set [4] relates to primary chicken telencephalic neurons. Kind of data set: MTT viability assay, primary chicken neurons. Type of data set: cell-based. As to conditions: data not shown. The essentials:
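MTT viability assay in primary E8 chicken telencephalic neurons. Neurons were plated at 3×10^5 per poly-D-lysine-coated 96-well in DMEM with 5% Nu Serum, 0.01% gentamicin and 2 mM L-glutamine, kept at 37°C, 5% CO2, and exposed to DMSO-dissolved compound over a concentration range.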
On the technique in general: Tetrazolium assays rely on reduction of a dye to a coloured formazan, in cell work by metabolically active cells.

For data set [5], the system named is total Aβ content in brain tissue. As to conditions: in vivo administration; ref Dovey et al. [2001]; cited from earlier work.
The test system of data set [6] is Aβ formation in primary human neuronal cultures. As to conditions: read-out: IC50 Aβ total, ref Dovey et al. [2001]; cited from earlier work.
[7] abbreviates: primary chicken neurons, 10 μM compound, 24 h, mean ± SEM.
The mark [8] stands for this setting: primary chicken neurons, 50 μM compound, 24 h, mean ± SEM.
Where [9] appears, read: H4 cells, 100 μM compound, 24 h, mean ± SEM.
Setting [10] is: H4 cells, 10 μM compound, 24 h, mean ± SEM.
[11] abbreviates: read-out: Aβ38 IC50, primary chicken neurons.
The mark [12] stands for this setting: read-out: Aβ40 IC50, primary chicken neurons.
Setting [13] is: read-out: Aβ42 IC50, primary chicken neurons.
Setting [14] is: primary chicken neurons, 25 μM compound, 24 h, mean ± SEM.

Where “and” joins values, the source holds several entries; their conditions need not be identical. Identical values can stand only once. Like-named read-outs stand apart in the source and are kept apart here.

In the case of `O=C(O)c1cc(Oc2ccc([N+](=O)[O-])cc2)cc(Oc2ccc([N+](=O)[O-])cc2)c1` [CW, 3,5-bis(4-nitrophenoxy)benzoic acid], the “Aβ38 level in percent of vehicle-treated cultures” value (“Aβ38 level in percent” for short) is reported as 127.9 ± 0.9% in data set [1] (setting [7]), 159.3 ± 8.0% in data set [1] (setting [8]) and 287.5 ± 31.2% in data set [3] (setting [9]). The “Aβ42 level in percent of vehicle-treated cultures” value (from here on “Aβ42 level in percent”) in data set [1] (setting [7]) turned out to be 63.6 ± 2.4%; in data set [1] (setting [8]), 29.9 ± 1.2%; in data set [3] (setting [9]) it was 16.0 ± 1.8%. The “Concentration at which Aβ42 levels start to decline” value amounted to 5 µM in data set [1] (primary chicken neurons, 24 h) and 50 µM in data set [3] (H4 cells, 24 h). The “Aβ40 content (effect in words)” value in data set [1] (primary chicken neurons, up to 50 μM compound) is given as “unchanged”. In addition, in data set [2], the “Cell viability (MTT), result in words” value was “no cell toxicity”. Also, the “Effect on Aβ42 levels” value with Aβ42 levels is reported as “reduce Aβ42 levels”. Besides, in data set [3] (24 h, read-out: Aβ42 E max), the Emax was determined as 100%. Besides, the “Concentration at which toxicity starts (viability assay)” value in data set [4] came to 150 µM.
On to `CCCC[C@@H](C=O)NC(=O)[C@H](CC(C)C)NC(=O)OCc1ccccc1` [Calpeptin, benzyloxycarbonylleucyl-norleucinal], for which the figures for the “Aβ38 level in percent” value in data set [1] (setting [7]) and in data set [3] (setting [10]) were 31.1 ± 1.8% and 12.9 ± 2.6%, respectively. Besides, the “Aβ40 level in percent of vehicle-treated cultures” value came out at 89.9 ± 3.8% in data set [1] (setting [7]) and 35.5 ± 2.2% in data set [3] (setting [10]). Also, the “Aβ42 level in percent” value is given as 259.3 ± 7.3% in data set [1] (setting [7]) and 90.3 ± 6.0% in data set [3] (setting [10]). Further, the “Effect on Aβ levels up to 1 μM” value in data set [1] (primary chicken neurons, up to a concentration of 1 μM) is “no effect”; in data set [3] (H4 cells, up to a concentration of 1 μM), “did not evoke any dramatic changes”. Besides, the “Cell viability (MTT), result in words” value in data set [2] and in data set [4] was “No toxicity” throughout. The Emax in data set [3] (24 h, read-out: Aβ38 E max) was determined as 100%; in data set [3] (24 h, read-out: Aβ40 E max), 100%.
Take `COC(=O)[C@@H](NC(=O)[C@H](C)NC(=O)Cc1cc(F)cc(F)c1)c1ccccc1` [DAPM, N-(N-3,5-difluorophenacetyl)-L-alanyl-S-phenylglycine methyl ester]: the “Concentration at which Aβ38, Aβ40 and Aβ42 levels start to decline” value (from here on “Concentration at which Aβ38”) in data set [1] (primary chicken neurons, 24 h) is on record as 50 nM; in data set [3] (H4 cells, 24 h), 50 nM. Moreover, the “Aβ38 E max” value in data set [1] (primary chicken neurons) and in data set [3] was 100% throughout. In addition, the “Aβ40 E max” value in data set [1] (primary chicken neurons) and in data set [3] was 100% each time. Also, the “Aβ42 E max” value in data set [1] (primary chicken neurons) and in data set [3] was 100% in each case. Moreover, the “Effect on Aβ species at low nanomolar (sub-inhibitory) concentrations” value in data set [1] (primary chicken neurons) is “no increase in Aβ secretion”; in data set [3] (H4 cells) it was “increase of all three Aβ forms”. Besides, the half-maximal inhibitory concentration (IC50) in data set [1] (setting [11]) was 0.0619 µM; in data set [1] (setting [12]), 0.0997 µM and 0.1 µM; in data set [1] (setting [13]), 0.107 µM; in data set [3] (read-out: Aβ38 IC50) it was 0.0199 µM and 0.02 µM; in data set [3] (read-out: Aβ40 IC50), 0.0231 µM and 0.023 µM; in data set [3] (read-out: Aβ42 IC50), 0.0259 µM and 0.026 µM. Besides, the “Cell viability (MTT), result in words” value in data set [2] and in data set [4] was “no effect on cell viability” in each case.
As for `C[C@H](NC(=O)Cc1cc(F)cc(F)c1)C(=O)N[C@H](C(=O)OC(C)(C)C)c1ccccc1` [DAPT, N-[N-(3,5-difluorophenacetyl-L-alanyl)]-S-phenylglycine t-butyl ester], the “Concentration in brain tissue that reduced total Aβ content” value in data set [5] is given as at least 200 nM. For the same molecule, the “Concentration at which Aβ38” value in data set [1] (primary chicken neurons, 24 h) is given as 100 nM; in data set [3] (H4 cells, 24 h), 50 nM. Also, the “Aβ38 E max” value in data set [1] (primary chicken neurons) and in data set [3] was 100% in each case. Further, the “Aβ40 E max” value in data set [1] (primary chicken neurons) and in data set [3] was 100% in each case. The “Aβ42 E max” value in data set [1] (primary chicken neurons) and in data set [3] was 100% each time. Besides, the “Effect on Aβ species at low nanomolar (sub-inhibitory) concentrations” value was “no dramatic increase in Aβ levels” in data set [1] (primary chicken neurons) and “increased the formation of all three Aβ species” in data set [3] (H4 cells). The IC50 in data set [1] (setting [11]) was 0.0712 µM; in data set [1] (setting [12]), 0.0928 µM and 0.093 µM; in data set [1] (setting [13]), 0.101 µM; in data set [6], 0.115 µM; in data set [3] (read-out: Aβ38 IC50) it was 0.0503 µM and 0.05 µM; in data set [3] (read-out: Aβ40 IC50), 0.0614 µM and 0.061 µM. Further, the IC50 in data set [3] (read-out: Aβ42 IC50) is 0.0638 µM and 0.064 µM. In addition, the “Cell viability (MTT), result in words” value in data set [2] and in data set [4] was “not affected” in each case.
Consider `CSc1ccc(/C=C2/C(C)=C(CC(=O)O)c3cc(F)ccc32)cc1` [Sulindac sulfide, (Z)-5-fluoro-2-methyl-1-[p-(methylthio)benzylidene]indene-3-acetic acid], for which the “Aβ38 level in percent” value in data set [1] (setting [14]) is listed as “approximately 149.7 ± 6.4%”. For the same molecule, the “Aβ42 level in percent” value in data set [1] (setting [14]) was determined as 54.7 ± 6.4%; in data set [1] (setting [8]), 25.3 ± 2.1%; in data set [3] (H4 cells, 50 μM compound, 24 h, mean ± SEM), 75.0 ± 7.1%; in data set [3] (setting [9]), 39.3 ± 2.0%. For the same molecule, the “Concentration at which Aβ42 levels start to decline” value turned out to be 25 µM in data set [1] (primary chicken neurons, 24 h) and 50 µM in data set [3] (H4 cells, 24 h). The “Concentration at which cell toxicity starts (viability assay)” value in data set [2] (minor cell toxicity) came to 150 µM. Moreover, the “Aβ40 production (effect in words)” value in data set [3] (H4 cells, 100 μM compound, 24 h) is “unaltered”. Moreover, in data set [3] (24 h, read-out: Aβ42 E max), the Emax worked out at 100%. The “Concentration at which toxicity starts (viability assay)” value in data set [4] worked out at 75 µM.
On to β-secretase inhibitor IV, for which the “Potency of BACE-1 inhibition in primary cells relative to H4 cell line” value in data set [1] (primary chicken neurons versus H4 cells hAPPK595N/M596L) was “approximately tenfold more potent”. The “Concentration at which Aβ38” value in data set [1] (primary chicken neurons, 24 h) is 5 nM. The “Aβ38 E max” value in data set [1] (primary chicken neurons) stood at 91%; in data set [3] it was 88%. Also, the “Aβ40 E max” value is 76% in data set [1] (primary chicken neurons) and 79% in data set [3]. Also, the entries for the “Aβ42 E max” value in data set [1] (primary chicken neurons) and in data set [3] were 70% and 86%, respectively. Also, in data set [1] (primary chicken neurons, inhibitor concentration 25 nM), the Aβ42 reduction result is on record as “more than 50%”. Further, the IC50 in data set [1] (setting [11]) is 0.0037 µM; in data set [1] (setting [12]) it was 0.0047 µM; in data set [1] (setting [13]) it was 0.0048 µM; in data set [3] (read-out: Aβ38 IC50), 0.0923 µM; in data set [3] (read-out: Aβ40 IC50), 0.125 µM; in data set [3] (read-out: Aβ42 IC50) it was 0.216 µM. The “Cell viability (MTT), result in words” value in data set [2] and in data set [4] was “no reduction in cell viability” each time.
